This note sets out measurements from BindingDB's records for doi:10.1021/acs.jmedchem.8b00566 (Research Triangle Institute, 2018).

Assay [1] concerns the target Kappa-type opioid receptor (Homo sapiens, UniProt P41145). The assay is described as follows: Binding affinity to human full length KOR after 60 mins by radioligand-based scintillation counting. The method, boiled down: (§1)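 Outsourced radioligand displacement panel run to the provider's standard protocols. Full concentration–displacement curves were run in duplicate. IC50 came from nonlinear regression. Ki was calculated by Cheng–Prusoff from the IC50, the radioligand concentration and historical Kd values of the ligand.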

The target in assay [2] is T1, Sodium-dependent serotonin transporter (Homo sapiens, UniProt P31645). The assay is described as follows: Inhibition of human SERT expressed in HEK293 cells assessed as reduction in SERT-mediated substrate uptake after 30 mins by fluorescence-based assay. Put shortly:
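HEK293 cells stably expressing human SERT were plated at 15000 cells/well in DMEM + 1% dialyzed FBS for at least 6 h. Medium was replaced with 20 mM HEPES/HBSS pH 7.4 and drug was added for 30 min at 37 °C. Fluorescent uptake dye was then added and read after 30 min at 37 °C (ex 440/em 520 nm). IC50 came from nonlinear regression of fluorescence versus concentration.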

Assay [3] concerns the target T1, Sodium-dependent serotonin transporter. The assay is described as follows: Displacement of [3H]-Paroxetine from recombinant human full length SERT after 60 mins by scintillation counting. Put shortly:
as §1
(Loss of bound radioactivity is the signal in a displacement assay; it reports binding, not function.)

T1 sequence (P31645 whole entry): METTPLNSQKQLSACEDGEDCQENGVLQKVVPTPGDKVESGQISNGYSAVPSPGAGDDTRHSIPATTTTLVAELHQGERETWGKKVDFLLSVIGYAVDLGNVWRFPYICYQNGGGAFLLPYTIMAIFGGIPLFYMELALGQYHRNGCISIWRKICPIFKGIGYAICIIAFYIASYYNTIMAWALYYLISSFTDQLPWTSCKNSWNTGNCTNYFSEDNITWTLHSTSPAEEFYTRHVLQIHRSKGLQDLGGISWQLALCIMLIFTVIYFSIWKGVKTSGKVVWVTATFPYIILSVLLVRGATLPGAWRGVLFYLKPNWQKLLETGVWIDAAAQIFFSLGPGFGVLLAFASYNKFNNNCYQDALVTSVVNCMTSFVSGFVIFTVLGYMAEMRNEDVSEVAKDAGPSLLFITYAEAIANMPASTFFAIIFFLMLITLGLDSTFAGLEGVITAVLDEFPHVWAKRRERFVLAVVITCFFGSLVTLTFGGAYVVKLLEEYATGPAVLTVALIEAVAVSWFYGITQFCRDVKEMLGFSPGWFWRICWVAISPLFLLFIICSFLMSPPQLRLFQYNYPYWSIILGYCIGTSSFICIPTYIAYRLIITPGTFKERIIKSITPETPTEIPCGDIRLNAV
Sequence of Kappa-type opioid receptor (P41145 whole entry): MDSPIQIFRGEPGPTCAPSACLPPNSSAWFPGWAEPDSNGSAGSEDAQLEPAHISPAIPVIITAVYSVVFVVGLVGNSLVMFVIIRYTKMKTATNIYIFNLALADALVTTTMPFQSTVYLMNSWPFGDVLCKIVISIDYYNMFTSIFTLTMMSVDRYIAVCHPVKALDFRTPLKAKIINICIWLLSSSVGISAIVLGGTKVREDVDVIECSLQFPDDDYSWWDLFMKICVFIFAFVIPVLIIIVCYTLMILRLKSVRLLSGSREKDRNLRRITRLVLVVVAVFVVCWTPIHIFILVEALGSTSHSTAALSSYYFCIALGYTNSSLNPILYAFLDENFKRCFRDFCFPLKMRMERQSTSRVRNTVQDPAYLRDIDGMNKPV

For the molecule `COCc1ccc(-c2ccc(N(C[C@@H](N)[C@@H](C)OC)C(=O)[C@@H]3C[C@H]3c3ccccn3)cc2)cc1`, the inhibition constant (Ki) (as a rule, the dissociation constant of the complex between target and ligand, obtained from inhibition or displacement) in assay [1] turned out to be 2290 nM; in assay [3] it was 750 nM. The half-maximal inhibitory concentration (IC50) (commonly the midpoint of a concentration-inhibition curve) in assay [2] was determined as 25100 nM.
